This note sets out measurements from ChEMBL document CHEMBL1914440, “Discovery of potent, selective, and orally bioavailable alkynylphenoxyacetic acid CRTH2 (DP2) receptor antagonists for the treatment of allergic inflammatory diseases” (J Med Chem, 2011).

The AUC is concentration integrated over time. Higher therefore signals more exposure. By CL/F is commonly meant the apparent clearance, not corrected for the fraction that reaches the circulation. What is called Ki is the equilibrium dissociation constant of an inhibitor or competing ligand from its target. High values mean lower affinity, low ones higher affinity. As a reminder, the fraction unbound is the share of the substance not bound to proteins or other matrix. As usually defined, the Emax is the greatest response seen or fitted, relative to the assay's reference. In general, microsomal CLint refers to the rate of metabolic loss divided by the concentration. A lower microsomal CLint goes with slow turnover.

The nature of data set [1]: AUC in BALB/c mouse at 5 mg/kg, po. The format is ADME, organism-based. Also on record: dose 5 mg/kg, route oral. Particulars: plasma. Put shortly:
(§1)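 Mouse PK after a 5 mg/kg oral dose.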

Data set [2] can be described thus: Clearance in BALB/c mouse at 5 mg/kg, po by LC/MS/MS analysis. Type of data set: ADME, organism-based. Also on record: dose 5 mg/kg, route oral. Particulars: in vivo.
For data set [3], the target named is T1, Prostaglandin D2 receptor 2 (Homo sapiens, UniProt Q9Y5Y4).
T1 sequence (Q9Y5Y4 whole entry): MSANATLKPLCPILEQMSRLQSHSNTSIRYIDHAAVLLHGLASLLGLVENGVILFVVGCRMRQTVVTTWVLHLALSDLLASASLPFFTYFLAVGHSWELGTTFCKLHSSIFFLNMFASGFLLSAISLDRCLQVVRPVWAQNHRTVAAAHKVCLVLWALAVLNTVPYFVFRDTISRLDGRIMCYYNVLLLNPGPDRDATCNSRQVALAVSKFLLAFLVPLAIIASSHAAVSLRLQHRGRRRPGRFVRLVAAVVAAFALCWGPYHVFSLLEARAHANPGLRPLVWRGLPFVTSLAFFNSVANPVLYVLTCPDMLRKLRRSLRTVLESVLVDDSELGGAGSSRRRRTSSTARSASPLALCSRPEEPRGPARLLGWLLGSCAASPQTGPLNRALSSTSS
Description: Displacement of [3H]PGD2 from human CRTH2 expressed in chinese hamster CHO cells by liquid scintillation counting. Type of data set: cell-based. The procedure, abridged: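 Scintillation proximity competition assay: 2–5 μg human CRTH2 cell membranes, 1.5 nM [3H]PGD2, WGA-SPA beads, 10 mM HEPES/KOH pH 7.4, 10 mM MnCl2, protease inhibitors, 1% DMSO; 90 min, room temperature, shaking. Nonspecific binding defined with 1 μM PGD2. Ki by Cheng–Prusoff, mean of ≥3 independent dose–response experiments.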
For orientation: In a radioligand displacement assay an active substance lowers the binding of a labelled ligand.

The target of data set [4] is T2, Prostaglandin D2 receptor 2 (Homo sapiens) (UniProt Q9Y5Y4).
T2 sequence (whole entry): T1 sequence (Q9Y5Y4 whole entry)
Briefly: Partial agonist activity at human CRTH2 expressed in chinese hamster CHO cells by cellular dielectric spectroscopy relative to PGD2. Type of data set: functional, cell-based. Put shortly:
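CHO-CRTH2 cells seeded at 100000/well, grown 24 h at 37 °C, washed into HBSS/10 mM HEPES pH 7.4 with 1% DMSO; impedance recorded. Agonism: compound alone, 25 min read. Antagonism: PGD2 at EC80 added to cell–compound mixture, 25 min read. Run with 0.1% BSA.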

The nature of data set [5]: Oral bioavailability in BALB/c mouse at 5 mg/kg by LC/MS/MS analysis. The format is ADME, organism-based. Particulars: in vivo. The procedure, abridged:
as §1

The nature of data set [6]: Percentage unbound in human plasma. Type of data set: ADME, cell-free.
A short description of data set [7]: Percentage unbound in mouse plasma. Type of data set: ADME, cell-free.
The nature of data set [8]: Intrinsic clearance in human liver microsomes assessed per mg of protein at 1 uM by LC/MS/MS analysis. Type of data set: ADME, Microsome. For orientation: Liver microsomes are vesicles of endoplasmic reticulum, rich in cytochrome P450 enzymes.
Data set [9] is described as follows: Intrinsic clearance in rat liver microsomes assessed per mg of protein at 1 uM by LC/MS/MS analysis. Type of data set: ADME, Microsome.
Data set [10] can be described thus: Percentage unbound in rat plasma. The format is ADME, cell-free.

Active and inactive are the calls of the source. The rule behind the calls is not given here. Some results are limits rather than exact numbers.

Consider `CCCS(=O)(=O)c1ccc(C)c(C#Cc2cc(C#N)ccc2OCC(=O)O)c1`, for which the AUC in data set [1] is 1370 ng·h/mL. The CL/F in data set [2] is 18.3 mL/min/kg. The same molecule had a Ki in data set [3] of 7 nM. The outcome in data set [4] was inactive. The bioavailability in data set [5] is 24%.
For the molecule `O=C(O)COc1ccc(Cl)cc1C#Cc1cccnc1`, the fraction unbound in [6] is 0.029. The same molecule registered a Ki in data set [3] of 117 nM.
`O=C(O)COc1ccc(C(F)(F)F)cc1C#Cc1ccccc1Cl` gave an inhibition constant (Ki) in [3] of 12 nM. This molecule came in with an Emax in data set [4] of 60%.
Take `Cc1ccc(S(=O)(=O)N(C)C(C)C)cc1C#Cc1cc(Cl)ccc1OCC(=O)O`: the fraction unbound came to 0.005 in data set [7] and 0.002 in data set [6]. The microsomal CLint at 1 µM in data set [8] is less than 10 µL/min/mg; in [9], 64 µL/min/mg. In data set [3], this molecule had a Ki of 3.8 nM.
In the case of `Cc1ccc(S(=O)(=O)CCCO)cc1C#Cc1cc(Cl)ccc1OCC(=O)O`, the figures for the fraction unbound in data set [10], in data set [7] and in [6] were 0.018, 0.048 and 0.015, respectively. Besides, the Ki in data set [3] was 8 nM.
For the molecule `Cc1ccc(S(C)(=O)=O)cc1C#Cc1cc(Cl)ccc1OCC(=O)O`, the fraction unbound is 0.014 in data set [10], 0.027 in data set [7] and 0.017 in [6]. The microsomal CLint at 1 µM in data set [8] was 14 µL/min/mg; in data set [9], 18 µL/min/mg. The area under the curve (AUC) in [1] was determined as 1800 ng·h/mL. In [2], this molecule had a CL/F of 23.3 mL/min/kg. Besides, the affinity in data set [3], expressed as Ki, was 5 nM. This molecule returned an Emax in [4] of 10%. In data set [5], the bioavailability was determined as 49%.
For the molecule `Cc1ccc(S(=O)(=O)N2CCCCC2C)cc1C#Cc1cc(Cl)ccc1OCC(=O)O` (stereo unspecified), the figures for the microsomal CLint at 1 µM in [8] and in [9] were 89 µL/min/mg and 418 µL/min/mg, respectively. The molecule further had a Ki in data set [3] of 1.9 nM.
For `Cc1ccc(S(=O)(=O)N(C)CC(C)C)cc1C#Cc1cc(Cl)ccc1OCC(=O)O`, the microsomal CLint at 1 µM came to 79 µL/min/mg in data set [8] and 119 µL/min/mg in [9]. This molecule registered a Ki in data set [3] of 4.2 nM.
Regarding `CC(C)c1ccc(S(C)(=O)=O)cc1C#Cc1cc(C#N)ccc1OCC(=O)O`, in data set [1], the AUC was 151 ng·h/mL. Further, the apparent clearance CL/F in [2] was 145 mL/min/kg. Also, the affinity in data set [3], expressed as Ki, was 12 nM. In data set [5], the bioavailability came to 26%.
With `O=C(O)COc1ccc(Cl)cc1C#Cc1ccc(CO)cc1F`, the microsomal CLint at 1 µM in [8] and in data set [9] was less than 10 µL/min/mg throughout. The molecule further gave a CL/F in [2] of 35 mL/min/kg. This molecule also returned a Ki in data set [3] of 28 nM. Moreover, in [5], the bioavailability is 3%.
On to `Cc1ccc(S(=O)(=O)NC(C)C)cc1C#Cc1cc(Cl)ccc1OCC(=O)O`, for which the fraction unbound turned out to be 0.004 in data set [10], 0.01 in [7] and 0.004 in data set [6]. The microsomal CLint at 1 µM was less than 10 µL/min/mg in data set [8] and 12 µL/min/mg in [9]. Besides, in data set [3], the Ki turned out to be 3.4 nM.
Take `CCCc1ccc(S(C)(=O)=O)cc1C#Cc1cc(Cl)ccc1OCC(=O)O`: the values for the free fraction (fraction unbound) in data set [10], in data set [7] and in data set [6] were 0.002, 0.006 and 0.002, respectively. In addition, the affinity in data set [3], expressed as Ki, was 8.6 nM.
For `CC(C)c1ccc(S(C)(=O)=O)cc1C#Cc1cc(Cl)ccc1OCC(=O)O`, the fraction unbound in data set [10] was 0.004; in data set [7], 0.013; in data set [6] it was 0.003. The molecule also had an AUC in data set [1] of 2650 ng·h/mL. For the same molecule, the CL/F in data set [2] is 8.33 mL/min/kg. In data set [3], this molecule returned a Ki of 4.6 nM. The bioavailability in [5] was 29%.
For the molecule `CCCS(=O)(=O)c1ccc(Cl)c(C#Cc2cc(Cl)ccc2OCC(=O)O)c1`, the unbound share (fraction unbound) was 0.002 in data set [10], 0.006 in [7] and 0.003 in [6]. Further, the microsomal CLint at 1 µM in data set [8] and in data set [9] was less than 10 µL/min/mg each time. Moreover, the CL/F in [2] was 16.7 mL/min/kg. In addition, in data set [3], the affinity, expressed as Ki, was 2.1 nM. Moreover, the bioavailability in data set [5] came to 112%.
`COCCN(C)S(=O)(=O)c1ccc(C)c(C#Cc2cc(Cl)ccc2OCC(=O)O)c1`: the figures for the fraction unbound in data set [10], in data set [7] and in data set [6] were 0.007, 0.007 and 0.006, respectively. In addition, the microsomal CLint at 1 µM in data set [8] was 32 µL/min/mg; in [9], 49 µL/min/mg. The Ki in [3] came out at 4.1 nM.
Turning to `Cc1ccc(S(=O)(=O)N(C)C)cc1C#Cc1cc(Cl)ccc1OCC(=O)O`, the fraction unbound in [10] worked out at 0.004; in data set [7] it was 0.01; in [6], 0.004. In addition, the microsomal CLint at 1 µM in data set [8] is less than 10 µL/min/mg; in data set [9] it was 22 µL/min/mg. In data set [3], the affinity corresponds to a Ki of 5 nM.
In the case of `CCCS(=O)(=O)c1cccc(C#Cc2cc(C#N)ccc2OCC(=O)O)c1`, the Ki in [3] was 21 nM. Besides, the Emax in data set [4] is 30%.
Regarding `COCCNS(=O)(=O)c1ccc(C)c(C#Cc2cc(Cl)ccc2OCC(=O)O)c1`, the microsomal CLint at 1 µM in data set [8] and in data set [9] was less than 10 µL/min/mg throughout. In data set [1], the AUC was 831 ng·h/mL. In [2], this molecule had a CL/F of 33.3 mL/min/kg. In data set [3], this molecule came in with a Ki of 3.6 nM. Also, the bioavailability in data set [5] worked out at 33%.
Take `CN(C)S(=O)(=O)c1ccc(F)c(C#Cc2cc(Cl)ccc2OCC(=O)O)c1`: the fraction unbound in [10] was 0.007; in [7], 0.029; in data set [6] it was 0.009. Also, the microsomal CLint at 1 µM in data set [8] and in data set [9] was less than 10 µL/min/mg each time. Moreover, the apparent clearance (CL/F) in data set [2] is 10 mL/min/kg. In [3], this molecule registered a Ki of 3.1 nM.
Turning to `CS(=O)(=O)c1ccc(F)c(C#Cc2cc(Cl)ccc2OCC(=O)O)c1`, the fraction unbound in data set [10] stood at 0.011; in data set [7] it was 0.054; in [6], 0.013. The AUC in [1] worked out at 3240 ng·h/mL. In [2], this molecule showed a CL/F of 6.67 mL/min/kg. In [3], the affinity corresponds to a Ki of 3.3 nM. Also, the Emax in [4] was determined as 10%. For the same molecule, the bioavailability in data set [5] was 24%.
`CC(C)S(=O)(=O)c1ccc(Cl)c(C#Cc2cc(Cl)ccc2OCC(=O)O)c1`: in [2], the CL/F was 11.7 mL/min/kg. The same molecule showed a Ki in [3] of 2.9 nM.
As to `CCNS(=O)(=O)c1ccc(C)c(C#Cc2cc(Cl)ccc2OCC(=O)O)c1`, the fraction unbound in data set [10] was found to be 0.008; in [7], 0.008; in [6] it was 0.005. Besides, the microsomal CLint at 1 µM is less than 10 µL/min/mg in [8] and 24 µL/min/mg in data set [9]. The molecule further displayed a Ki in data set [3] of 4.4 nM.
As to `O=C(O)COc1ccc(Cl)cc1C#Cc1ccc2c(c1)S(=O)(=O)c1ccccc1-2`, the fraction unbound in data set [6] is less than 0.001. Further, the CL/F in [2] was 1.67 mL/min/kg. The same molecule gave a Ki in data set [3] of 12 nM.
`CS(=O)(=O)c1cccc(C#Cc2cc(Cl)ccc2OCC(=O)O)c1`: the Ki in [3] turned out to be 15 nM. In data set [4], this molecule registered an Emax of 10%.
Turning to `Cc1ccc(S(=O)(=O)N2CCOCC2)cc1C#Cc1cc(Cl)ccc1OCC(=O)O`, the microsomal CLint at 1 µM was less than 10 µL/min/mg in [8] and 10 µL/min/mg in data set [9]. Moreover, in data set [1], the AUC was determined as 1220 ng·h/mL. The molecule further showed a CL/F in data set [2] of 31.7 mL/min/kg. Besides, the Ki in data set [3] was found to be 3.6 nM. In data set [5], the bioavailability stood at 48%.
Turning to `CCCS(=O)(=O)c1cccc(C#Cc2cc(-c3ccccc3)ccc2OCC(=O)O)c1`, affinity in data set [3] was put at a Ki of 19 nM. This molecule showed a maximal response (Emax) in [4] of 68%.
Turning to `O=C(O)COc1ccc(Cl)cc1C#Cc1cccc(S(=O)(=O)CCO)c1`, the fraction unbound in [10] was 0.081; in data set [7], 0.3; in data set [6], 0.047. Moreover, in [3], the affinity corresponds to a Ki of 10 nM.
Molecule `CC(C)S(=O)(=O)c1ccc(F)c(C#Cc2cc(Cl)ccc2OCC(=O)O)c1` gave an apparent clearance (CL/F) in data set [2] of 5.83 mL/min/kg. This molecule also yielded a Ki in data set [3] of 4 nM. Further, the bioavailability in data set [5] turned out to be 130%.
